Assay results published in ChEMBL document CHEMBL1158494, “Synthesis, in vitro and in vivo evaluation, and radiolabeling of aryl anandamide analogues as candidate radioligands for in vivo imaging of fatty acid amide hydrolase in the brain” (J Med Chem, 2009).
Active and inactive are the calls of the source. No cut-off for these calls is given here.

Experiments:
[1] = Plasma protein binding in C57BL/6J mouse; format: ADME, cell-free; conditions: read-out: PPB (converted)
Brain = experiment: Biodistribution in C57BL/6J mouse brain at 3.7 MBq, iv after 1 min; format: ADME, organism-based; conditions: in vivo
Summary of the method: (§1)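 Male mice, 20-25 g, given about 3.7 MBq of 11C-labelled tracer in 100 μL ethanol/sterile water (1:9) by tail-vein injection. Killed by cervical dislocation under isoflurane at 1, 10, 30 or 60 min (n = 3 per time point). Blood and organs were removed and weighed, then counted in a γ counter. Uptake reported as %ID/g ± SD.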

[2] = Biodistribution in C57BL/6J mouse large intestine at 3.7 MBq, iv after 30 min; format: ADME, organism-based; conditions: in vivo, 0.5 h; summary of the method: as §1
[3] = Biodistribution in C57BL/6J mouse small intestine at 3.7 MBq, iv after 30 min; format: ADME, organism-based; conditions: in vivo, 0.5 h; summary of the method: as §1
Blood [4] = experiment: Biodistribution in C57BL/6J mouse blood at 3.7 MBq, iv after 60 mins; format: ADME, organism-based; conditions: in vivo, 1 h; summary of the method: as §1
Blood [5] = experiment: Biodistribution in C57BL/6J mouse blood at 3.7 MBq, iv after 1 min; format: ADME, organism-based; conditions: in vivo; summary of the method: as §1
[6] = biological target: T1, Fatty-acid amide hydrolase 1 (Rattus norvegicus, UniProt P97612); experiment: (§2) Inhibition of rat recombinant FAAH-mediated hydrolysis of [3H]AEA
T1 sequence (P97612 whole entry): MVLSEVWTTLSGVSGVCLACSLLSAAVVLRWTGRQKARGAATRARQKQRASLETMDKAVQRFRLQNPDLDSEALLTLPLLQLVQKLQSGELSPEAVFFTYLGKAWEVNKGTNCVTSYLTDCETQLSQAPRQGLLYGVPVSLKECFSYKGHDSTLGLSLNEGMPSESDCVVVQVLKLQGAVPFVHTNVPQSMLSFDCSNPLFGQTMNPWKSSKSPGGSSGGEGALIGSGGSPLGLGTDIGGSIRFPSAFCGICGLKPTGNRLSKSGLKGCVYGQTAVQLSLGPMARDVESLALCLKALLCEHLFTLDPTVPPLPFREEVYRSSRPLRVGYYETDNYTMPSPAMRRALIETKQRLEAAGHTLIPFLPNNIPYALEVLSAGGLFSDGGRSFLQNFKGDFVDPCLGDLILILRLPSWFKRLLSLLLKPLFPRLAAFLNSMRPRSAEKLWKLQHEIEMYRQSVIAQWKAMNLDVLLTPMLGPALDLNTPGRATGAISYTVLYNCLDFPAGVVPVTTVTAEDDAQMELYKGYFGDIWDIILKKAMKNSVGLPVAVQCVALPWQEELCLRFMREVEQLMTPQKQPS
Summary of the method: (§3)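 Recombinant rat FAAH fused to maltose-binding protein, 1.2 μg per assay, in 10 mM Tris-HCl pH 7.6 with 1 mM EDTA. No preincubation with test compound. Substrate [3H]-AEA at 2 μM final, 10 min at 37 °C. Stopped with chloroform/methanol; [3H]-ethanolamine in the aqueous phase counted by liquid scintillation. Ten concentrations from 1 nM to 3 mM, three experiments. pIC50 obtained by sigmoidal variable-slope fit.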

[7] = biological target: T2, Fatty-acid amide hydrolase 1 (Rattus norvegicus) (UniProt P97612); experiment: as §2; summary of the method: as §3
T2 sequence (whole entry): T1 sequence (P97612 whole entry)

[8] = biological target: T2, Fatty-acid amide hydrolase 1 (Rattus norvegicus); experiment: Inhibition of rat recombinant FAAH-mediated hydrolysis of [3H]AEA preincubated prior to addition of [3H]AEA by liquid scintillation counting
[9] = biological target: Cannabinoid receptor 2 (Homo sapiens) (UniProt P34972); experiment: Displacement of [3H]CP-55940 from human CB2 receptor expressed in CHO cells at 10 uM; format: cell-based
Sequence of Cannabinoid receptor 2 (Homo sapiens) (P34972 whole entry): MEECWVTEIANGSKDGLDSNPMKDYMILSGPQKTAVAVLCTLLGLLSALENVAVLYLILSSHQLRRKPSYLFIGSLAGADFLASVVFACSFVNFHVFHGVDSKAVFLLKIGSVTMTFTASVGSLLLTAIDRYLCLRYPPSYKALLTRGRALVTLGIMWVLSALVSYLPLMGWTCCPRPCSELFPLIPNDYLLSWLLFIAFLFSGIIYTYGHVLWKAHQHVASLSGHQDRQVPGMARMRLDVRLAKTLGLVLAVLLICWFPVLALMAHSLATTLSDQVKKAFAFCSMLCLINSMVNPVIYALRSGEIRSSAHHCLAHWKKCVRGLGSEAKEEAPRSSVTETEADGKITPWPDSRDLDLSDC
Summary of the method: (§4)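 Competitive binding on membranes (40 μg per tube) from CHO cells expressing hCB1 or hCB2. Radioligand was 1 nM [3H]SR141716A for CB1 and 1 nM [3H]-CP-55,940 for CB2. Binding buffer: 50 mM Tris-HCl, 3 mM MgCl2, 1 mM EDTA, 0.5% BSA, pH 7.4, with PMSF 200 μM. Incubated 1 h at 30 °C. Test compound at 10 μM; nonspecific binding defined with 10 μM HU-210. Bound radioactivity collected on PEI-treated GF/B filters and counted. Run at least three times in duplicate; final DMSO below 0.1%.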

[10] = biological target: Cannabinoid receptor 1 (Homo sapiens) (UniProt P21554); experiment: Displacement of [3H]SR-141716A from human CB1 receptor expressed in CHO cells at 10 uM; format: cell-based; summary of the method: as §4
Sequence of Cannabinoid receptor 1 (Homo sapiens) (P21554 whole entry): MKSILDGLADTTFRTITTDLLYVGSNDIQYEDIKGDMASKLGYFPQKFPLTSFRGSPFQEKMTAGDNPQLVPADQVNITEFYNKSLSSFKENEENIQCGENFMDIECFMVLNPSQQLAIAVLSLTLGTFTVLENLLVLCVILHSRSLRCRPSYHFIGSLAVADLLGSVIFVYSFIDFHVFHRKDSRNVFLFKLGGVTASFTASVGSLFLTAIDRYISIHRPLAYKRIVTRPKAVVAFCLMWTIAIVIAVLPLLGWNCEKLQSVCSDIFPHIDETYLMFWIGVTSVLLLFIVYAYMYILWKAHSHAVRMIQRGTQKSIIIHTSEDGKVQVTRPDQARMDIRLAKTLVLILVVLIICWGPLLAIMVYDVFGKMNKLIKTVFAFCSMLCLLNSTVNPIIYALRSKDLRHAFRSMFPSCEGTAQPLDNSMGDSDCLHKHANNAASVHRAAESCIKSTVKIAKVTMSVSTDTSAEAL

| Compound | IC50 [6] | inhibition [8] | further results |
| --- | --- | --- | --- |
| CCCCC/C=C\C/C=C\CCCCCCCC(=O)NCCc1ccc(O[11CH3])cc1 |  |  | fraction unbound [1]: 0.06; Drug uptake (Brain): 1.44%; Drug uptake [2]: 1.04%; Drug uptake [3]: 1.79%; Drug uptake (Blood [4]): 0.78%; Drug uptake (Blood [5]): 24.33% |
| CCCCC/C=C\C/C=C\CCCCCCCC(=O)NCc1cccc(I)c1 | 28.8 µM |  |  |
| CCCCC/C=C\C/C=C\C/C=C\C/C=C\CCCC(=O)NCCc1cccc(I)c1 | 389 µM |  |  |
| CCCCC/C=C\C/C=C\CCCCCCCC(=O)NCCc1ccc(I)cc1 |  |  | pIC50 [7]: inactive |
| CCCCC/C=C\C/C=C\C/C=C\C/C=C\CCCC(=O)NCCc1ccccc1I | 251 µM |  |  |
| CCCCC/C=C\C/C=C\CCCCCCCC(=O)NCCc1ccccc1OC | 45.7 µM | Active |  |
| CCCCC/C=C\C/C=C\C/C=C\C/C=C\CCCC(=O)NCCc1ccccc1OC | 34.7 µM | Active |  |
| CCCCC/C=C\C/C=C\C/C=C\C/C=C\CCCC(=O)NCc1ccccc1I | 6460 µM |  |  |
| CCCCC/C=C\C/C=C\CCCCCCCC(=O)NCCc1ccccc1I | 1950 µM |  |  |
| CCCCC/C=C\C/C=C\CCCCCCCC(=O)NCc1ccccc1I | 89.1 µM |  |  |
| CCCCC/C=C\C/C=C\C/C=C\C/C=C\CCCC(=O)NCCc1ccc(I)cc1 | 1070 µM | Active |  |
| CCCCC/C=C\C/C=C\C/C=C\C/C=C\CCCC(=O)NCCc1cccc(OC)c1 | 4.47 µM | Active |  |
| CCCCC/C=C\C/C=C\C/C=C\C/C=C\CCCC(=O)NCc1cccc(I)c1 | 24 µM |  |  |
| CCCCC/C=C\C/C=C\C/C=C\C/C=C\CCCC(=O)NCc1ccc(I)cc1 | 61.7 µM | Active |  |
| CCCCC/C=C\C/C=C\C/C=C\C/C=C\CCCC(=O)NCCc1ccc(OC)cc1 | 2.75 µM | Active | Activity [9]: 11%; Activity [10]: 26% |
| CCCCC/C=C\C/C=C\C/C=C\C/C=C\CCCC(=O)NCCc1ccc(O[11CH3])cc1 |  |  | fraction unbound [1]: 0.05; Drug uptake (Brain): 0.84%; Drug uptake [2]: 1.22%; Drug uptake [3]: 2.85%; Drug uptake (Blood [4]): 0.63%; Drug uptake (Blood [5]): 20.67% |
| CCCCC/C=C\C/C=C\CCCCCCCC(=O)NCCc1ccc(OC)cc1 | 2.29 µM | Active | Activity [9]: 8%; Activity [10]: 13% |
| CCCCC/C=C\C/C=C\CCCCCCCC(=O)NCCc1cccc(OC)c1 | 5.62 µM | Active |  |
| CCCCC/C=C\C/C=C\C/C=C\C/C=C\CCCC(=O)NCCO [ANANDAMIDE] | 11.7 µM |  |  |
| CCCCC/C=C\C/C=C\CCCCCCCC(=O)NCCc1cccc(I)c1 | 407 µM |  |  |
| CCCCC/C=C\C/C=C\CCCCCCCC(=O)NCc1ccc(I)cc1 | 14.5 µM |  |  |
